# Data as given in ChEMBL document CHEMBL1147868, “Synthesis of novel triazole derivatives as inhibitors of cytochrome P450 14alpha-demethylase (CYP51)” (2007).
# Key:
# Format in all cases: functional
# Candida parapsilosis = assay: Antifungal activity against Candida parapsilosis ATCC 0306392 after 7 days by micro-broth dilution method; details: Lodderomyces parapsilosis, ATCC 0306392, 168 h
# Method in brief: (§1)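 Micro-broth dilution followed NCCLS methods, using an ATCC standard quality-control strain for C. parapsilosis and a clinical isolate for C. tropicalis. Compounds were dissolved in DMSO, serially diluted in growth medium and incubated at 35 C. MIC80 was the first well with about 80% growth reduction compared with the drug-free well.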
# Candida albicans = assay: Antifungal activity against Candida albicans ATCC Y0109 after 24 hrs by micro-broth dilution method
# Method in brief: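 An ATCC standard quality-control strain was included in each run of an NCCLS micro-broth dilution assay. Compounds were dissolved in DMSO, serially diluted in growth medium and incubated at 35 C. Reading was at 24 h, and MIC80 was the first well showing roughly 80% growth reduction versus the drug-free control.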
# Candida tropicalis = assay: Antifungal activity against Candida tropicalis after 7 days by micro-broth dilution method; details: 168 h; method in brief: as §1
# Cryptococcus neoformans = assay: Antifungal activity against Cryptococcus neoformans ATCC BLS108 after 72 hrs by micro-broth dilution method
# Method in brief: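 This ATCC standard quality-control strain was tested in every assay by NCCLS microdilution. Test agents were dissolved in DMSO and serially diluted in growth medium. Cultures were incubated at 35 C and read at 72 h. MIC80 was the first well with approximately 80% reduced growth relative to the drug-free well.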
# Aspergillus fumigatus = assay: Antifungal activity against Aspergillus fumigatus after 7 days by micro-broth dilution method; details: 168 h
# Method in brief: (§2)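 Clinical isolates supplied by a hospital were tested by NCCLS broth microdilution. Compounds were dissolved in DMSO, serially diluted in growth medium, inoculated and incubated at 35 C. Growth was read at 7 days for filamentous fungi. MIC80 was taken as the first well with about 80% less growth than the drug-free well.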
# Trichophyton rubrum = assay: Antifungal activity against Trichophyton rubrum after 7 days by microbroth dilution method; details: 168 h; method in brief: as §2
# Fonsecaea compacta = assay: Antifungal activity against Fonsecaea compacta after 7 days by micro-broth dilution method; details: 168 h; method in brief: as §2
# Microsporum = assay: Antifungal activity against Microsporum gypseum after 7 days by micro-broth dilution method; details: 168 h; method in brief: as §2
SMILES,MIC80 (Candida parapsilosis) [µg/mL],MIC80 (Candida albicans) [µg/mL],MIC80 (Candida tropicalis) [µg/mL],MIC80 (Cryptococcus neoformans) [µg/mL],MIC80 (Aspergillus fumigatus) [µg/mL],MIC80 (Trichophyton rubrum) [µg/mL],MIC80 (Fonsecaea compacta) [µg/mL],MIC80 (Microsporum) [µg/mL]
CCCCc1ccc(C(=O)Nc2ccc(N3CCN(CC(O)(Cn4cncn4)c4ccc(F)cc4F)CC3)c(F)c2)cc1 (stereo not drawn),1,1,1,1,16,1,0.0625,0.0625
O=C(Nc1ccc(N2CCN(CC(O)(Cn3cncn3)c3ccc(F)cc3F)CC2)c(F)c1)c1ccc(F)cc1 (stereo not drawn),0.0039,0.0152,0.0152,0.0152,1,0.25,0.0625,0.0152
Nc1ccc(N2CCN(CC(O)(Cn3cncn3)c3ccc(F)cc3F)CC2)c(F)c1 (stereo not drawn),0.25,0.25,4,0.0152,4,0.25,0.25,0.0625
COc1cccc(C(=O)Nc2ccc(N3CCN(CC(O)(Cn4cncn4)c4ccc(F)cc4F)CC3)c(F)c2)c1 (stereo not drawn),0.0152,0.0625,0.0152,0.0152,1,0.0152,0.25,0.25
O=C(Nc1ccc(N2CCN(CC(O)(Cn3cncn3)c3ccc(F)cc3F)CC2)c(F)c1)c1ccccc1 (stereo not drawn),0.0152,0.0625,0.0039,0.0625,1,0.0152,0.25,0.0152
O=C(Nc1ccc(N2CCN(CC(O)(Cn3cncn3)c3ccc(F)cc3F)CC2)c(F)c1)c1ccccc1[N+](=O)[O-] (stereo not drawn),0.0625,0.0152,0.0625,1,1,0.0152,1,0.0625
COc1ccc(C(=O)Nc2ccc(N3CCN(CC(O)(Cn4cncn4)c4ccc(F)cc4F)CC3)c(F)c2)cc1 (stereo not drawn),0.0152,0.0152,0.0152,0.0625,0.25,0.25,0.25,0.25
O=C(Nc1ccc(N2CCN(CC(O)(Cn3cncn3)c3ccc(F)cc3F)CC2)c(F)c1)c1cccc(Cl)c1 (stereo not drawn),0.0152,0.25,0.0625,0.25,4,0.0625,0.25,0.0625
O=C(Nc1ccc(N2CCN(CC(O)(Cn3cncn3)c3ccc(F)cc3F)CC2)c(F)c1)c1cccc(C(F)(F)F)c1 (stereo not drawn),0.0152,0.25,0.25,0.25,4,0.0625,0.25,0.0625
CCCCCc1ccc(C(=O)Nc2ccc(N3CCN(CC(O)(Cn4cncn4)c4ccc(F)cc4F)CC3)c(F)c2)cc1 (stereo not drawn),0.25,0.25,4,0.25,4,1,1,1
CCC(C)n1ncn(-c2ccc(N3CCN(c4ccc(OCC5COC(Cn6cncn6)(c6ccc(Cl)cc6Cl)O5)cc4)CC3)cc2)c1=O (stereo not drawn) [ITRACONAZOLE],0.25,1,0.25,1,1,0.0152,0.25,0.0152
O=C(Nc1ccc(N2CCN(CC(O)(Cn3cncn3)c3ccc(F)cc3F)CC2)c(F)c1)c1ccccc1F (stereo not drawn),< 0.0039,0.0152,0.0152,0.0152,4,0.0152,0.0625,0.0625
COc1cc(C(=O)Nc2ccc(N3CCN(CC(O)(Cn4cncn4)c4ccc(F)cc4F)CC3)c(F)c2)cc(OC)c1OC (stereo not drawn),0.0625,0.25,0.0625,1,4,> 64,4,1
O=C(Nc1ccc(N2CCN(CC(O)(Cn3cncn3)c3ccc(F)cc3F)CC2)c(F)c1)c1ccccc1Cl (stereo not drawn),0.0152,0.0152,0.0152,0.25,1,0.0152,0.0625,0.0152
OC(Cn1cncn1)(Cn1cncn1)c1ccc(F)cc1F [FLUCONAZOLE],1,4,1,1,64,0.25,16,0.25
CC(=O)N1CCN(c2ccc(OC[C@H]3CO[C@](Cn4ccnc4)(c4ccc(Cl)cc4Cl)O3)cc2)CC1 [KETOCONAZOLE],0.0625,0.0625,0.0625,0.0625,1,0.0625,0.0625,0.0039
O=[N+]([O-])c1ccc(N2CCN(CC(O)(Cn3cncn3)c3ccc(F)cc3F)CC2)c(F)c1 (stereo not drawn),0.0039,0.0152,0.0152,0.0152,1,0.0152,0.0625,0.0152
COc1ccc(C(=O)Nc2ccc(N3CCN(CC(O)(Cn4cncn4)c4ccc(F)cc4F)CC3)c(F)c2)cc1OC (stereo not drawn),0.0625,0.0625,0.0039,0.25,1,0.25,0.25,0.25
Cc1ccc(C(=O)Nc2ccc(N3CCN(CC(O)(Cn4cncn4)c4ccc(F)cc4F)CC3)c(F)c2)c(C)c1 (stereo not drawn),0.25,0.25,0.0625,0.0625,1,0.0625,0.25,0.0152
C[C@@H](c1ncncc1F)[C@](O)(Cn1cncn1)c1ccc(F)cc1F [VORICONAZOLE],1,0.0152,0.25,0.0152,> 64,0.0039,0.0152,0.0039
COc1ccccc1C(=O)Nc1ccc(N2CCN(CC(O)(Cn3cncn3)c3ccc(F)cc3F)CC2)c(F)c1 (stereo not drawn),0.25,0.0625,0.0152,0.0625,1,0.0625,0.25,0.0625
